# According to article PMC2887059 (Journal of Medicinal Chemistry, 2010):
# What was measured:
# [1] = tested on: NF-κB activation (HEK293-NF-κB-Luc cells, PMA/ionomycin); assay type: cell-based, human; settings: HEK293 NF-κB-luciferase reporter; for fold drop in activity relative to 1a: versus 1a
# PKC-θ = settings: concentrations up to 8 μM; cited from earlier work
# IKK-β = settings: concentrations up to 8 μM; cited from earlier work
# 353 protein kinases = assay: KINOMEscan broad kinome screen; assay type: binding; settings: of 353 protein kinases surveyed, 10 μM
# Raf = assay: KINOMEscan; assay type: binding; settings: 10 μM
# [2] = tested on: IL-8 production in HEK293 cells; assay: IL-8 production induced by PKC activators in HEK293 cells; assay type: cell-based; settings: Homo sapiens, HEK293, read-out: IC50, IL-8 production
# [3] = Plasma stability, human plasma; assay type: in vitro ADME; settings: human plasma/PBS; compound at 40 μM, 3 h
# [4] = Metabolic stability in mouse hepatic microsomes; assay type: in vitro ADME; settings: 1 h
# [5] = tested on: NF-κB reporter gene activation (other pathways); assay: NF-κB reporter gene activation by agonists of other NF-κB activation pathways; assay type: cell-based
# [6] = tested on: NF-κB activation induced by TNF-α; assay: NF-κB activation through TNF-α stimulation; assay type: cell-based
# TLK1 = target: T1, TLK1 (Homo sapiens, UniProt Q9UKI8); assay: KINOMEscan; assay type: binding; settings: 10 μM
# T1 sequence (Q9UKI8 1-766): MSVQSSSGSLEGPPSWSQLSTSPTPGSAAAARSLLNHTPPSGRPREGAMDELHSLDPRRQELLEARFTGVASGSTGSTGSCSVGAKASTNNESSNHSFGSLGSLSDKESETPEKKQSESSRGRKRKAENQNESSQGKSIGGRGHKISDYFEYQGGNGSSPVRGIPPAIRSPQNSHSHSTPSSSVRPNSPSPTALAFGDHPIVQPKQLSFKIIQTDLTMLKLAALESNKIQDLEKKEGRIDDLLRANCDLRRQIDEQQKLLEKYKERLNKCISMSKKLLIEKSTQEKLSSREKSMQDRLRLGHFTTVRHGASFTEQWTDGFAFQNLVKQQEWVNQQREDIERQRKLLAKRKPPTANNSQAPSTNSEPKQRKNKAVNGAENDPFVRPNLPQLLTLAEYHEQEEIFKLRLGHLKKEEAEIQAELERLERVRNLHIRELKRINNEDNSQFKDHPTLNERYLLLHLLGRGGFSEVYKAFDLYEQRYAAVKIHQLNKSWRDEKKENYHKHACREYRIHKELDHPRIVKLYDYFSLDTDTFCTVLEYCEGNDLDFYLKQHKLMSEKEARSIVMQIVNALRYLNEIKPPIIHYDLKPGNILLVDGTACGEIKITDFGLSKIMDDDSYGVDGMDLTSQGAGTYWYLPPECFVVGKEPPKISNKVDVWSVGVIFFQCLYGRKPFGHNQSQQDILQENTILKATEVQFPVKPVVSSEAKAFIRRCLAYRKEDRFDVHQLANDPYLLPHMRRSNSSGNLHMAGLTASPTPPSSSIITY
# [7] = Plasma stability, mouse plasma; assay type: in vitro ADME; settings: mouse plasma/PBS; compound at 40 μM, 3 h
# [8] = tested on: IL-2 production by Jurkat T-cells; assay: IL-2 production by Jurkat T-cells; assay type: cell-based; settings: Homo sapiens, read-out: IC50, production of IL-2
# Method in brief: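 Jurkat T cells were stimulated either with CD3/CD28 or with PMA/ionomycin in the presence of test compound. IL-2 production was measured and an IC50 derived.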
# [9] = Plasma protein binding, human plasma; assay type: in vitro ADME
# [10] = In vivo dose-exposure profiling, single ip dose in male mice; settings: 50 mg/kg ip, t = 3 h
# JAK2 = JAK2 (Homo sapiens, UniProt O60674); assay: KINOMEscan; assay type: binding; settings: 10 μM
# PKC-β = settings: concentrations up to 8 μM; cited from earlier work
# murine B-lymphocytes = assay: Anti-IgM-stimulated proliferation of murine B-lymphocytes; assay type: cell-based; settings: Mus musculus, read-out: IC50, proliferation of B-lymphocytes
# [11] = Metabolic stability in human hepatic microsomes; assay type: in vitro ADME; settings: 1 h
# [12] = tested on: 92 targets (cloned human or rodent receptors, ion channels, and transporters); assay: NIMH-PDSP receptor, ion channel and transporter panel; assay type: binding; settings: of 92 targets screened, 10 μM
# [13] = Plasma protein binding, mouse plasma; assay type: in vitro ADME
# JAK2, sequence (O60674 whole entry): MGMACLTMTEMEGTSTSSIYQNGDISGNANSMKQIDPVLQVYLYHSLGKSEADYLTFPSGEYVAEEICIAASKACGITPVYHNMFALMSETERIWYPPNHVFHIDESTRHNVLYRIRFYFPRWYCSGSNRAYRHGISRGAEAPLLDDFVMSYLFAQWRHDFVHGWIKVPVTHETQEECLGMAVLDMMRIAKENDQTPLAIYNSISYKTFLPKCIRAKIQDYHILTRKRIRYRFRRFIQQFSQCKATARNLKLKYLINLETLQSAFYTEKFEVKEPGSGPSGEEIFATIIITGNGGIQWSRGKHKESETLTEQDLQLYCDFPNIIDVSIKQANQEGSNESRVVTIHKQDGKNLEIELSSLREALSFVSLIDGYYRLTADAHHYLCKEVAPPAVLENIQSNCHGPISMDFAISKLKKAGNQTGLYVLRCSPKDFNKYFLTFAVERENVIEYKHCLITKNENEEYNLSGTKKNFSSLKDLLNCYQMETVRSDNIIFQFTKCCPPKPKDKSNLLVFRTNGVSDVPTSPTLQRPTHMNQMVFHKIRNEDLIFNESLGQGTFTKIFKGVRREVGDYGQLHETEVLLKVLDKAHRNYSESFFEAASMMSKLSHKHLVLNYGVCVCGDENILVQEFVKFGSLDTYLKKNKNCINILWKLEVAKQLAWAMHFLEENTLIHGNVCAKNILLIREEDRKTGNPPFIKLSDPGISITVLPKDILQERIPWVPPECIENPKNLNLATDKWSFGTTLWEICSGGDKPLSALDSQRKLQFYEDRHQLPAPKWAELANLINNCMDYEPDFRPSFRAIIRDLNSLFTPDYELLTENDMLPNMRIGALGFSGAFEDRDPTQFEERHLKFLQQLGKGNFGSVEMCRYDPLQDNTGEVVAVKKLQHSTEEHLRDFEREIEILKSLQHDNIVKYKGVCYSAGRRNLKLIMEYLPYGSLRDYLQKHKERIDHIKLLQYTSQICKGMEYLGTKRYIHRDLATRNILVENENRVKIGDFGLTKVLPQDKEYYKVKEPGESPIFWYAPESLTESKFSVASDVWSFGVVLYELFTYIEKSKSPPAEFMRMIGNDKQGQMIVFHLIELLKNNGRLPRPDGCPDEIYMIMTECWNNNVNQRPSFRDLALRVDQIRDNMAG
structure (smiles),measurement,setting,value
Cc1cc2nc(NCCCO)n(CC(=O)c3cccc(OC(C)(C)C)c3)c2cc1C [Compound 1n],NF-κB inhibitory activity (in words),[1],completely inactive
Cc1cc2nc(NCCCO)n(CC(=O)c3cc(C(C)(C)C)cc(C(C)(C)C)c3)c2cc1C [Compound 1l],NF-κB inhibitory activity (in words),[1],retained complete activity
Cc1cc2[nH]c(=O)n(CC(=O)c3cc(C(C)(C)C)c(O)c(C(C)(C)C)c3)c2cc1C [Compound 19],NF-κB inhibitory activity (in words),[1],essentially equipotent to 1a
Cc1cc2nc(NCCCN=[N+]=[N-])n(CC(=O)c3cc(C(C)(C)C)c(O)c(C(C)(C)C)c3)c2cc1C [Compound 1o],fold drop in activity relative to 1a,[1],≤ 6 fold
CC(C)(C)c1cc(C(=O)Cn2c(NCCCO)nc3cc(Br)ccc32)cc(C(C)(C)C)c1O [Compound 1b],fold drop in activity relative to 1a,[1],40−80 fold
C#CCCCCC(=O)OCCCNc1nc2cc(C)c(C)cc2n1CC(=O)c1cc(C(C)(C)C)c(O)c(C(C)(C)C)c1 [Compound 1p],fold drop in activity relative to 1a,[1],≤ 6 fold
"Cc1cc(Cc2cc(C)cc(C(C)(C)C)c2O)c(O)c(C(C)(C)C)c1 [Compound 10, 6,6′-methylenebis-(2-tert-butyl-4-methylphenol), reference compound]",NF-κB inhibitory activity (in words),[1],inactive
"CN[C@@H]1C[C@H]2O[C@@](C)([C@@H]1OC)n1c3ccccc3c3c4c(c5c6ccccc6n2c5c31)C(=O)NC4 [staurosporine, reference compound]",suppression of PKC-θ,PKC-θ,potent inhibition
same,suppression of IKK-β,IKK-β,potent inhibition
CC(C)(C)c1cc(C(=O)Cn2c(NCCCO)nc3ccc(Br)cc32)cc(C(C)(C)C)c1O [Compound 17b],fold drop in activity relative to 1a,[1],40−80 fold
Cc1cc2nc(NCCCO)n(CC(=O)c3cccc(C(C)(C)C)c3)c2cc1C [Compound 1m],NF-κB inhibitory activity (in words),[1],completely inactive
Cc1cc2ncn(CC(=O)c3cc(C(C)(C)C)c(O)c(C(C)(C)C)c3)c2cc1C [Compound 18],NF-κB inhibitory activity (in words),[1],significant loss of activity
"Cc1c(C(C)(C)C)cc(O)cc1C(C)(C)C [Compound 9, 3,5-Di-t-butyl-4-methylphenol, reference compound]",NF-κB inhibitory activity (in words),[1],inactive
CC(C)(C)c1cc(C(=O)Cn2c(NCCCO)nc3cc([N+](=O)[O-])ccc32)cc(C(C)(C)C)c1O [Compound 1e],fold drop in activity relative to 1a,[1],20 fold
"Cc1cc2nc(NCCCO)n(CC(=O)c3cc(C(C)(C)C)c(O)c(C(C)(C)C)c3)c2cc1C [Compound 1a, 1-(3,5-di-tert-butyl-4-hydroxyphenyl)-2-(2-((3-hydroxypropyl)amino)-5,6-dimethyl-1H-benzo[d]imidazol-1-yl)ethanone]",number of kinases inhibited by more than 50%,353 protein kinases,three
same,% inhibition of Raf,Raf,57 % inhibition
same,IC50,[2],< 100 nM
same,plasma stability (% remaining) human,[3],100/100 % remaining
same,microsome stability (% remaining) mouse 1 μM,[4]; 1 μM,0.5 % remaining
same,microsome stability (% remaining) mouse 10 μM,[4]; 10 μM,19 % remaining
same,inhibition of NF-κB reporter gene activation by agonists of the other NF-κB activation pathways,[5],failing to inhibit
same,inhibition of NF-κB activation through TNF-α stimulation,[6],did not inhibit
same,% inhibition of TLK1,TLK1,70 % inhibition
same,plasma stability (% remaining) mouse,[7],100/100 % remaining
same,IC50,[8],< 5000 nM
same,plasma protein binding (% bound) human 1 μM,[9]; 1 μM,99.9 % bound
same,plasma protein binding (% bound) human 10 μM,[9]; 10 μM,99.8 % bound
same,observed tolerability of the cohort,[10],clear signs of morbidity
same,% inhibition of JAK2,JAK2,53 % inhibition
same,suppression of PKC-β,PKC-β,failed to suppress
same,IC50,murine B-lymphocytes,~2000 nM
same,microsome stability (% remaining) human 1 μM,[11]; 1 μM,26 % remaining
same,microsome stability (% remaining) human 10 μM,[11]; 10 μM,55 % remaining
same,number of targets with greater than 50% inhibition,[12],eight
same,suppression of PKC-θ,PKC-θ,failed to suppress
same,suppression of IKK-β,IKK-β,failed to suppress
same,plasma protein binding (% bound) mouse 1 μM,[13]; 1 μM,99.8 % bound
same,plasma protein binding (% bound) mouse 10 μM,[13]; 10 μM,99.9 % bound
CC(C)(C)c1cc(C(=O)Cn2c(NCCCO)nc3ccc([N+](=O)[O-])cc32)cc(C(C)(C)C)c1O [Compound 17e],NF-κB inhibitory activity (in words),[1],inactive
Cc1cc2nc(N3CCC(O)CC3)n(CC(=O)c3cc(C(C)(C)C)c(O)c(C(C)(C)C)c3)c2cc1C [Compound 1k],NF-κB inhibitory activity (in words),[1],abolish activity
